Laboratory results from ChEMBL document CHEMBL4765230, “Discovery of Orally Efficacious Phosphoinositide 3-Kinase δ Inhibitors with Improved Metabolic Stability” (J Med Chem, 2016).

What was measured:
[1] = Selectivity index, ratio of IC50 for inhibition of recombinant human full-length N-terminal His-tagged PI3K p110beta/p85alpha to IC50 for inhibition of human full length PI3K p110delta/p85alpha
[2] = Clearance in dog at 1 mg/kg, iv; type: ADME, organism-based, Canis lupus familiaris; settings: in vivo
[3] = molecular target: Phosphatidylinositol 4,5-bisphosphate 3-kinase catalytic subunit gamma isoform (Homo sapiens, UniProt P48736); experiment: Inhibition of PI3K p110gamma in human basophil assessed as reduction in fMLP-induced basophil activation by flow cytometry analysis; type: tissue-based
How it was run: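 Basophil activation via fMLP (p110γ) in 25% serum or in isolated WBCs in low serum, with increasing compound concentrations. Anti-CD63-FITC/anti-CCR3-PE staining; ≥150 (25% serum) or ≥75 (low serum) CCR3-high basophils gated; % CD63-positive normalized to 0.3% DMSO vehicle; concentration corrected for reagent dilution.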

[4] = molecular target: T1, Phosphatidylinositol 4,5-bisphosphate 3-kinase catalytic subunit delta isoform (Homo sapiens, UniProt O00329); experiment: Inhibition of PI3K p110delta in human basophil assessed as reduction in anti-FCepsilonR1 mAb-induced basophil activation preincubated for 60 mins followed by anti-FCepsilonR1 mAb stimulation and measured after 25 mins in presence of 25% serum by flow cytometry analysis; type: tissue-based
T1 sequence (O00329 whole entry): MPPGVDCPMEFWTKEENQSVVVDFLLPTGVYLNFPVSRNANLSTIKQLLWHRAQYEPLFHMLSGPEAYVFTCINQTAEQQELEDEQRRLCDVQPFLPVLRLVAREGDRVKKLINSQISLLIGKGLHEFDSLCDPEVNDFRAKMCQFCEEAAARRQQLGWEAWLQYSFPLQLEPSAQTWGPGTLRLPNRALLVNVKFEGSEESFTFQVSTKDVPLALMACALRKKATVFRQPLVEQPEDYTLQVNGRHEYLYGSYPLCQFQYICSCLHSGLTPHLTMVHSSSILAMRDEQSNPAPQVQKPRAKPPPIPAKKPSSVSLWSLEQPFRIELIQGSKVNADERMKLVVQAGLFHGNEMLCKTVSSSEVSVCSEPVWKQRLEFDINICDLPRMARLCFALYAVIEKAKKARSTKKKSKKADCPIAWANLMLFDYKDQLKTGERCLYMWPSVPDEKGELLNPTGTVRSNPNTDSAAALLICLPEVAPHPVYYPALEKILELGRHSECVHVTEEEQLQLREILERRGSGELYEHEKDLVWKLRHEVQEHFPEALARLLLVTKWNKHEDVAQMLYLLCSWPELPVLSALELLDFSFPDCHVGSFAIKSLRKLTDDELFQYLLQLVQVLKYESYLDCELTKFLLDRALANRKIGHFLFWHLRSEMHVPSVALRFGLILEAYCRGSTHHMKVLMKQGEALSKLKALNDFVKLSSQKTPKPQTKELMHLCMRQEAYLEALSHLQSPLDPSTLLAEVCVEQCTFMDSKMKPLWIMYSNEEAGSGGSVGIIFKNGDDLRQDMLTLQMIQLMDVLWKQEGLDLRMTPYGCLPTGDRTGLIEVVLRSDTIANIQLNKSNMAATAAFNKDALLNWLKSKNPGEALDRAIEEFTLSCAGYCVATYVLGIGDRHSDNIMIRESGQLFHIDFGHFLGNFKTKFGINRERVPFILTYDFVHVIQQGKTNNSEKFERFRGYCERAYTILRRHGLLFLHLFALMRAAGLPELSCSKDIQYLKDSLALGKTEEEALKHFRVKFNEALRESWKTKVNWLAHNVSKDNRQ

Rattus norvegicus [5] = experiment: Antiarthritic activity in Lewis rat model of Freund's incomplete adjuvant-induced arthritis assessed as reduction in ankle swelling at 0.3 mg/kg, po bid administered for 7 days at 12 hrs interval starting from day 10 to day 16 post-immunization by caliper method relative to control; type: functional; set-up: scale not given: the % may be the effect or the level left; settings: time 7 day
How it was run: (§1)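 Established collagen-induced arthritis in female Lewis rats; oral dosing twice daily for 7 days from day 10 after second immunization. Right and left ankle diameters measured by caliper daily, days 9–18; ankle diameter AUC over days 11–18 compared with arthritic vehicle group (ANOVA, p < 0.05). n = 8/treatment group.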

Rattus norvegicus [6] = experiment: Antiarthritic activity in Lewis rat model of Freund's incomplete adjuvant-induced arthritis assessed as reduction in ankle swelling at 3 mg/kg, po bid administered for 7 days at 12 hrs interval starting from day 10 to day 16 post-immunization by caliper method relative to control; type: functional; set-up: scale not given: the % may be the effect or the level left; settings: time 7 day; how it was run: as §1
Rattus norvegicus [7] = experiment: Antiarthritic activity in Lewis rat model of Freund's incomplete adjuvant-induced arthritis assessed as inhibition of pannus formation at 0.3 to 3 mg/kg, po bid administered for 7 days at 12 hrs interval starting from day 10 to day 16 post-immunization by microscopic analysis relative to control; type: functional; set-up: scale not given: the % may be the effect or the level left; settings: dose 0.3-3 mg/kg, time 7 day
How it was run: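 Female Lewis rats with established collagen-induced arthritis dosed orally twice daily for 7 days at 0.3, 1 and 3 mg/kg, starting day 10 after second collagen immunization. Joint histopathology scored for pannus formation, cartilage damage, bone resorption and periosteal bone formation; ED50 derived. n = 8/treatment group, n = 4 normal controls.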

[8] = Selectivity index, ratio of IC50 for inhibition of human full length PI3K p110gamma to IC50 for inhibition of human full length PI3K p110delta/p85alpha
[9] = In vivo inhibition of PI3Kdelta in Lewis rat model of Freund's incomplete adjuvant-induced arthritis at 0.3 mg/kg, po bid administered for 7 days at 12 hrs interval starting from day 10 to day 16 post-immunization relative to control; type: functional; settings: 168 h, time 7 day
How it was run: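 CIA Lewis rats dosed orally twice daily for 7 days at 0.3, 1 or 3 mg/kg; blood/plasma drug levels taken on day 7, 12 h after final dose, and related to PI3Kδ inhibition at trough.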

[10] = Cmax in Lewis rat at 5 mg/kg, po administered as single dose measured at 2 hrs; type: ADME, organism-based; set-up: route oral, dose 5 mg/kg, time 2 hrs; settings: in vivo
How it was run: (§2)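 Female Lewis rats given a single oral dose of 1 or 5 mg/kg; plasma concentration–time profiles determined; mean ± SD, n = 3.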

[11] = AUC infinity in Lewis rat at 1 to 5 mg/kg, po administered as single dose; type: ADME, organism-based; settings: in vivo, dose 1-5 mg/kg; how it was run: as §2
[12] = Inhibition of PI3Kdelta in rat whole blood assessed as reduction in anti-IgD induced B-cell activation by measuring decrease in CD86 surface expression by flow cytometry analysis
Rattus norvegicus [13] = species on record: Rattus norvegicus; experiment: as above

Chain of Phosphatidylinositol 4,5-bisphosphate 3-kinase catalytic subunit gamma isoform (P48736 whole entry, canonical isoform): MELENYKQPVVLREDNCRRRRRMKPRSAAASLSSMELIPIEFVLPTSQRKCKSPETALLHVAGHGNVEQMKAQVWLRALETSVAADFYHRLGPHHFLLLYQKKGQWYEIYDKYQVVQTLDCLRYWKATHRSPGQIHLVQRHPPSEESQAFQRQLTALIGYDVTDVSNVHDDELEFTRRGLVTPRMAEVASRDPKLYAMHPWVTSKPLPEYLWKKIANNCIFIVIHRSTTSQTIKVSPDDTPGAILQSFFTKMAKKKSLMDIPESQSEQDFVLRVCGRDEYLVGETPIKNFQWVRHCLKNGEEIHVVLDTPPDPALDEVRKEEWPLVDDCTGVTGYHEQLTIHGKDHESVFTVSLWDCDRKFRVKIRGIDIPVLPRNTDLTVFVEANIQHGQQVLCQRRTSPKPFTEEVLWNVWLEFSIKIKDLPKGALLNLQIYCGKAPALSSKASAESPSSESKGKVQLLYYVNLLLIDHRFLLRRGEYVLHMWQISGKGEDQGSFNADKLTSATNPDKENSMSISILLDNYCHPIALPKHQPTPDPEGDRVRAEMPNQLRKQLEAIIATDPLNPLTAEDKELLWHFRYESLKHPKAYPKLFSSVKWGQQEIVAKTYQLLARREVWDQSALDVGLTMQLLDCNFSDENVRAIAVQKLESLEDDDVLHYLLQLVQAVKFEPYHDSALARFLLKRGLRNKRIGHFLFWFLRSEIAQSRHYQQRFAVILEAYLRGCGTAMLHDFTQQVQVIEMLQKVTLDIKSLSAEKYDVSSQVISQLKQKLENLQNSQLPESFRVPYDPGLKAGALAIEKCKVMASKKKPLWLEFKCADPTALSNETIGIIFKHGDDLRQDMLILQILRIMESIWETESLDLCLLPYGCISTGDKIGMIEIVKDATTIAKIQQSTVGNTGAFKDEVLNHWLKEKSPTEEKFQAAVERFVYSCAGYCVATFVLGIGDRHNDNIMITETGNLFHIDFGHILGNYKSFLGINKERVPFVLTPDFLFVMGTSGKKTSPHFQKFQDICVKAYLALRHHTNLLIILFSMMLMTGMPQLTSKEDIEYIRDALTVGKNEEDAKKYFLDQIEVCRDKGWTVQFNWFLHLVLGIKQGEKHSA

Ratio IC50 [1]: 100
clearance [2]: 9 mL/min/kg
EC50 [3]: 0.404 µM
EC50 [4]: 0.0013 µM
Ratio IC50 [8]: 190
Cmax [10]: 1780 nM
AUC(0-inf) [11]: 16 µM·h
EC50 [12]: 0.0016 µM
EC90 (Rattus norvegicus [13]): 0.0315 µM
SMILES: N#Cc1c(N)nc(N)nc1N[C@H](c1nc2c(F)ccc(Cl)c2c(=O)n1-c1cccnc1)C1CC1 [GS-9901]
Activity (Rattus norvegicus [5]): 31%
Activity (Rattus norvegicus [6]): 65%
Activity (Rattus norvegicus [7]): 58%
inhibition in vivo at 0.3 mg/kg [9]: 60%
